# Assay results from ChEMBL document CHEMBL1129373, “Synthesis and evaluation of pregnane derivatives as inhibitors of human testicular 17 alpha-hydroxylase/C17,20-lyase” (J Med Chem, 1996).
# Target: T1, Steroid 17-alpha-hydroxylase/17,20 lyase (Homo sapiens, UniProt P05093)
# T1 sequence (P05093 whole entry): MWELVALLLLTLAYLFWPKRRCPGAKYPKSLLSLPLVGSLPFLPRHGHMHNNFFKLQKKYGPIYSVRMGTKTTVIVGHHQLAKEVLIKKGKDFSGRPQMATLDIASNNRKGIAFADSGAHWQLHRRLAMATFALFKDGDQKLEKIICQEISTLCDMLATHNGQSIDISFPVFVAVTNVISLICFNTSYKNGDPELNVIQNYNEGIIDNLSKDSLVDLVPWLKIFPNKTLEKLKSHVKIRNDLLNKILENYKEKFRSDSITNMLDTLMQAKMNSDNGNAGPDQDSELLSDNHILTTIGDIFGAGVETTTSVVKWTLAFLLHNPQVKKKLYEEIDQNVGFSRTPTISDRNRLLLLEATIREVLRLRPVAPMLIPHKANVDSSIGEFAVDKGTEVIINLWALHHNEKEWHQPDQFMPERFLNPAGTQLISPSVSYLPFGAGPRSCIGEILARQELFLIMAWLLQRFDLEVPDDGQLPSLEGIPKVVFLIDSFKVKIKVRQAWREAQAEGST
# Experiment: Inhibition of human testicular C17,20-lyase, cytochrome P450 17A1; No inhibition
# Conditions: not given; call rule not given here
row,Compound,IC50
1,C/C(=N\N(C)C)C1CCC2C3CC=C4C[C@@H](O)CC[C@]4(C)C3CC[C@]12C (stereo partly specified),Not Active
2,C#C[C@]1(O)CCC2C3CCC4=CC(=O)CC[C@]4(C)C3CC[C@@]21C (stereo partly specified),Not Active

# Target: T1, Steroid 17-alpha-hydroxylase/17,20 lyase
# Experiment: Inhibition of human testicular steroid 17-alpha-hydroxylase
# Conditions: not given
# How it was run: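 Human testicular microsomes (from orchidectomy testes, stored −70 °C, diluted in 0.1 M phosphate buffer; ca. 90 μg protein) incubated with [7-³H]pregnenolone (400 nM), NADPH-generating system and four to five inhibitor concentrations, pH 7.4, under oxygen, 5 min, 34 °C. Reverse-phase HPLC with radioactivity counting; hydroxylase activity from conversion to 17α-hydroxypregnenolone plus DHEA. IC50 by nonlinear regression; duplicates, repeated at least once.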
row,Compound,IC50
1,C/C(=N\N(C)C)C1CCC2C3CC=C4C[C@@H](O)CC[C@]4(C)C3CC[C@]12C (stereo partly specified),No inhibition
2,C#C[C@]1(O)CCC2C3CCC4=CC(=O)CC[C@]4(C)C3CC[C@@]21C (stereo partly specified),No inhibition

# Same assay, conditions: read-out: IC50
row,Compound,IC50
1,C#CC1CCC2C3CC=C4C[C@@H](O)CC[C@]4(C)C3CC[C@]12C (stereo partly specified),3560 nM
2,C[C@@H](/C=N/O)[C@H]1CC[C@H]2[C@@H]3CCC4=CC(=O)CC[C@]4(C)[C@H]3CC[C@]12C,5980 nM
3,CC(=O)C1=CCC2C3CCC4=CC(=O)CC[C@]4(C)C3CC[C@]12C (stereo partly specified),1770 nM
4,C/C(=N\N)[C@H]1CC[C@H]2[C@@H]3CC=C4C[C@@H](O)CC[C@]4(C)[C@H]3CC[C@]12C,9980 nM
5,C[C@@H](N)[C@H]1CC[C@H]2[C@@H]3CC=C4C[C@@H](O)CC[C@]4(C)[C@H]3CC[C@]12C,9800 nM
6,C[C@H](N)[C@H]1CC[C@H]2[C@@H]3CC=C4C[C@@H](O)CC[C@]4(C)[C@H]3CC[C@]12C,89800 nM
7,C[C@]12CC[C@H](O)CC1=CCC1C2CC[C@]2(C)/C(=N/O)CCC12 (stereo partly specified),13500 nM
8,C[C@@H](C#N)C1CCC2C3CCC4=CC(=O)CC[C@]4(C)C3CC[C@@]21C (stereo partly specified),1100 nM
9,C[C@@H](O)C1CCC2C3CC=C4C[C@@H](O)CC[C@]4(C)C3CC[C@@]21C (stereo partly specified),180 nM
10,C[C@]12CCC3C(CC=C4C[C@@H](O)CC[C@@]43C)C1CCC2[C@]1(C)CO1 (stereo partly specified),730 nM
11,CN(C=O)C1CCC2C3CCC4=CC(=O)CC[C@]4(C)C3CC[C@@]21C (stereo partly specified),800 nM
12,CC(=O)C1=CCC2C3CC=C4C[C@@H](O)CC[C@]4(C)C3CC[C@]12C (stereo partly specified),510 nM
13,C=CC1CCC2C3CC=C4C[C@@H](O)CC[C@]4(C)C3CC[C@]12C (stereo partly specified),2880 nM
14,CC(O)C1CCC2C3CC=C4C[C@@H](O)CC[C@]4(C)C3CC[C@]12C (stereo partly specified),720 nM
15,C/C(=N/O)C1CCC2C3CC=C4C[C@@H](O)CC[C@]4(C)C3CC[C@]12C (stereo partly specified),530 nM
16,C[C@@H](C=O)C1CCC2C3CCC4=CC(=O)CC[C@]4(C)C3CC[C@@]21C (stereo partly specified),230 nM
17,C[C@@H](O)[C@H]1CC[C@H]2[C@@H]3CCC4=CC(=O)CC[C@]4(C)[C@H]3CC[C@]12C,2840 nM
18,C/C(C#N)=C1/CCC2C3CCC4=CC(=O)CC[C@]4(C)C3CC[C@]12C (stereo partly specified),1220 nM
19,C/C(=N\N(C)C)C1=CCC2C3CC=C4C[C@@H](O)CC[C@]4(C)C3CC[C@]12C (stereo partly specified),43700 nM
20,C[C@@H](O)C1CCC2C3CCC4=CC(=O)CC[C@]4(C)C3CC[C@@]21C (stereo partly specified),490 nM
21,C/C(=N/O)C1=CCC2C3CC=C4C[C@@H](O)CC[C@]4(C)C3CC[C@]12C (stereo partly specified),16 nM
22,C[C@]12CC[C@H](O)CC1=CCC1C2CC[C@]2(C)/C(=N/N)CCC12 (stereo partly specified),6480 nM
